Reference: ChEMBL document CHEMBL1140993, “Design, synthesis and preliminary evaluation of novel pyrrolidine derivatives as matrix metalloproteinase inhibitors” (Eur J Med Chem, 2008)

Tests used:
[1] = target: 72 kDa type IV collagenase (Homo sapiens, UniProt P08253); test: Inhibition of MMP2 by microtiter plate fluorimetric assay
Procedure, shortened: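 Substrate was succinylated gelatin, in 50 mM sodium borate buffer, pH 8.5. Compound and enzyme were preincubated 30 min at 37 °C, then incubated another 60 min at 37 °C after substrate addition. Controls were a 100% group without compound and a blank with enzyme only.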

Aminopeptidase N = Aminopeptidase N (Homo sapiens, UniProt P15144); test: Inhibition of aminopeptidase N by microtiter plate fluorimetric assay; details: in the assay text read “spectrophotometric” for “fluorimetric”
Sequence of Aminopeptidase N (P15144 whole entry): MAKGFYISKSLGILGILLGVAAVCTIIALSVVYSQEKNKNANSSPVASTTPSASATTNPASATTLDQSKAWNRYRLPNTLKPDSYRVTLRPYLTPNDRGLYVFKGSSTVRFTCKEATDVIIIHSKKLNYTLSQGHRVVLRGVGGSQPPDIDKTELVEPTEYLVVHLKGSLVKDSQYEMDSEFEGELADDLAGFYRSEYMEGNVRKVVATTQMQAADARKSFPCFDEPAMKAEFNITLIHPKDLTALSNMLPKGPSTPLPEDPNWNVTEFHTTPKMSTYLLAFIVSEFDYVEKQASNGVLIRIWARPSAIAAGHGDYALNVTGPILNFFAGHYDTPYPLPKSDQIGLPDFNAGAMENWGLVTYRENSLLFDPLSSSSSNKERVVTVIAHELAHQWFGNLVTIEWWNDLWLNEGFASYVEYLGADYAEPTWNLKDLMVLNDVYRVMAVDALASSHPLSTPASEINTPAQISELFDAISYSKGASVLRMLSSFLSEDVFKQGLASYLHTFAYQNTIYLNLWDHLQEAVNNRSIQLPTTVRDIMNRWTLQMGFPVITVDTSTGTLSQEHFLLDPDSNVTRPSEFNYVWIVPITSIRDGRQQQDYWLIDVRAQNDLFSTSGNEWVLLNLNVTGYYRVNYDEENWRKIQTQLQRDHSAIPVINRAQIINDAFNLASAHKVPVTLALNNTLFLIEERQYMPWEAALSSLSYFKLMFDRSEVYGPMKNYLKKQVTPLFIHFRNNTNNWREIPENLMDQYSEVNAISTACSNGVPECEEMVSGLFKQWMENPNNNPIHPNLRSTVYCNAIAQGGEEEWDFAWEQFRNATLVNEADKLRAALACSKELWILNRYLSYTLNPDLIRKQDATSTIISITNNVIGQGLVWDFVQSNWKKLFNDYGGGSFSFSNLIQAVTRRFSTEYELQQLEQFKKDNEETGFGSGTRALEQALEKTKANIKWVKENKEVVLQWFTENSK
Procedure, shortened: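 Substrate was L-leucine p-nitroanilide, in 50 mM sodium phosphate buffer, pH 7.2. Enzyme and compound were preincubated 30 min at 37 °C, then incubated 60 min at 37 °C with substrate. OD405 was read. Inhibition % = [OD(100%) − OD(compound)]/[OD(100%) − OD(blank)] × 100, where 100% has no compound and blank has enzyme only.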

Sequence of 72 kDa type IV collagenase (P08253 whole entry): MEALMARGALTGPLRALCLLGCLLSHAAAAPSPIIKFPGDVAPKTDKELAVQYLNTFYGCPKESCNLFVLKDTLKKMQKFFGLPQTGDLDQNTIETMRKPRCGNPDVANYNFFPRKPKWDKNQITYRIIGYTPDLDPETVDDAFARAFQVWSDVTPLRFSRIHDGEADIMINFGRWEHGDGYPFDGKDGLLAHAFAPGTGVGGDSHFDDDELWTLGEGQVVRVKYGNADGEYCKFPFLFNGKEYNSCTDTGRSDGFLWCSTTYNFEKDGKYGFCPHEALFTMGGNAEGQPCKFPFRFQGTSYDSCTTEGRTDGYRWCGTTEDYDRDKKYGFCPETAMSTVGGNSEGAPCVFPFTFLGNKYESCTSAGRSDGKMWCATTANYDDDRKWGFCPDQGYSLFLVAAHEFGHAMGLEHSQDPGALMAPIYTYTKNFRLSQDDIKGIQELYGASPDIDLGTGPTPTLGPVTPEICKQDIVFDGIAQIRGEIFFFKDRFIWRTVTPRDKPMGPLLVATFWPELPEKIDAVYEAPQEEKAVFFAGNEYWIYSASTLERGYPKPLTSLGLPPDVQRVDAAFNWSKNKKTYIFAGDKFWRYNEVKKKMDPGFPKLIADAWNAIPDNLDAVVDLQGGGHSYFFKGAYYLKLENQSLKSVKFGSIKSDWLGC

IC50 [1] [µM]	IC50 (Aminopeptidase N) [µM]	Structure (SMILES)
2.2	74.8	COC(=O)[C@@H]1C[C@H](NC(=O)c2ccncc2)CN1C(C)=O
1.5	24.1	COC(=O)[C@@H]1C[C@H](N)CN1C(C)=O
2.6	73.7	COC(=O)[C@@H]1C[C@H](N=[N+]=[N-])CN1C(C)=O
1.6	233	COC(=O)[C@@H]1C[C@H](NC(=O)/C=C/c2ccccc2)CN1C(=O)CCc1ccc(OC)c(OC)c1
1.1	46.6	COC(=O)[C@@H]1C[C@@H](OS(C)(=O)=O)CN1C(=O)/C=C/c1ccc(OC)c(OC)c1
0.001	33.5	COc1cc(C(=O)N[C@H]2C[C@@H](C(=O)NO)N(C(C)=O)C2)cc(OC)c1OC
0.005	29.8	CC(=O)N1C[C@@H](NC(=O)c2cccnc2)C[C@H]1C(=O)NO
2.7	123	COC(=O)[C@@H]1C[C@H](NC(=O)c2ccccc2)CN1C(C)=O
4.2	122	COC(=O)[C@@H]1C[C@H](NC(=O)c2ccc(Cl)cc2)CN1C(C)=O
2.1	82.6	COC(=O)[C@@H]1C[C@H](NC(=O)c2cnccn2)CN1C(C)=O
5.2	72.3	COC(=O)[C@@H]1C[C@H](NC(=O)c2ccc([N+](=O)[O-])cc2)CN1C(C)=O
1	78.4	COC(=O)[C@@H]1C[C@H](NC(=O)c2cccnc2)CN1C(C)=O
0.004	56.1	CC(=O)N1C[C@@H](NC(=O)/C=C/c2ccccc2)C[C@H]1C(=O)NO
0.011	96.6	COc1ccc(CCC(=O)N2C[C@@H](NC(=O)/C=C/c3ccccc3)C[C@H]2C(=O)NO)cc1OC
0.109	121	COC(=O)CNC(=O)[C@@H]1C[C@H](NC(=O)c2cc(OC)c(OC)c(OC)c2)CN1C(C)=O
2.9	81.8	COC(=O)[C@@H]1C[C@@H](O)CN1C(=O)/C=C/c1ccc(OC)c(OC)c1
0.3	30.4	COC(=O)[C@@H]1C[C@@H](OS(=O)(=O)c2ccc(C)cc2)CN1C(C)=O
3	137	COC(=O)[C@@H]1C[C@H](NC(=O)c2cccnc2)CN1C(=O)/C=C/c1ccc(OC)c(OC)c1
3.4	71.3	COC(=O)[C@@H]1C[C@H](N=[N+]=[N-])CN1C(=O)/C=C/c1ccc(OC)c(OC)c1
2.1	68.4	COC(=O)[C@@H]1C[C@H](N)CN1C(=O)CCc1ccc(OC)c(OC)c1
2	38.6	COC(=O)[C@@H]1C[C@@H](O)CN1C(C)=O
–	70.6	COC(=O)[C@@H]1C[C@H](N)CN1C(=O)/C=C/c1ccc(OC)c(OC)c1
0.1	135	COC(=O)[C@@H]1C[C@H](NC(=O)/C=C/c2ccccc2)CN1C(C)=O
0.1	98.4	COC(=O)[C@@H]1C[C@H](NC(=O)c2cc(OC)c(OC)c(OC)c2)CN1C(C)=O
0.012	62.2	COc1ccc(CCC(=O)N2C[C@@H](NC(=O)c3cccnc3)C[C@H]2C(=O)NO)cc1OC
2.2	196	COC(=O)[C@@H]1C[C@H](NC(=O)c2cccnc2)CN1C(=O)CCc1ccc(OC)c(OC)c1
6.1	149	COC(=O)[C@@H]1C[C@H](NC(=O)c2ccc(Br)cc2)CN1C(C)=O
0.8	162	COC(=O)[C@@H]1C[C@H](NC(=O)/C=C/c2ccc(OC)c(OC)c2)CN1C(C)=O
0.016	51.4	COc1cc(C(=O)N[C@H]2C[C@@H](C(=O)O)N(C(C)=O)C2)cc(OC)c1OC
